# Measured values published in ChEMBL document CHEMBL4732233, “Faropenem reacts with serine and metallo-β-lactamases to give multiple products” (Eur J Med Chem, 2021).
# Key:
# [1] = Drug metabolism assessed as NDM-1 (unknown origin)-mediated compound hydrolysis by measuring (S)-2-((1S,2R)-1-carboxy-2-hydroxypropyl)-5-(4-hydroxybutylidene)-2,5-dihydrothiazole-4-carboxylic acid formation at 5 mM incubated for 5 mins by 1H-NMR based analysis; type: ADME; details: bacteria, 5000 µM
# How it was run: (§1)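 NDM-1 used at 5 μM with 5 mM faropenem, 5 min incubation, in 50 mM sodium phosphate, pH 7.5, 10% (v/v) D2O. Degradation products monitored by 700 MHz 1H NMR via methyl group signals.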
# [2] = Drug metabolism assessed as OXA10 (unknown origin)-mediated compound hydrolysis by measuring (S)-2-((1S,2R)-1-carboxy-2-hydroxypropyl)-5-((R)-tetrahydrofuran-2-yl)-2,3-dihydrothiazole-4-carboxylic acid formation at 5 mM incubated for 16 hrs by 1H-NMR based analysis; type: ADME; details: bacteria, 5000 µM
# How it was run: (§2)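 OXA-10 at 5 μM with 5 mM faropenem, incubated 16 h in 50 mM sodium phosphate, pH 7.5, 10% (v/v) D2O. Product formation read by 1H NMR (700 MHz) methyl group resonances.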
# [3] = Drug metabolism assessed as OXA-48 (unknown origin)-mediated compound hydrolysis by measuring (S)-2-((1S,2R)-1-carboxy-2-hydroxypropyl)-5-(4-hydroxybutylidene)-2,5-dihydrothiazole-4-carboxylic acid formation at 5 mM incubated for 55 mins by 1H-NMR based analysis; type: ADME; details: bacteria, 5000 µM
# How it was run: (§3)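 Reaction of OXA-48 (5 μM) with 5 mM faropenem for 55 min in 50 mM sodium phosphate pH 7.5, 10% (v/v) D2O. Products assigned from methyl group resonances in 700 MHz 1H NMR spectra.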
# [4] = Drug metabolism assessed as OXA-48 (unknown origin)-mediated compound hydrolysis by measuring (R)-2-((1S,2R)-1-carboxy-2-hydroxypropyl)-5-(4-hydroxybutylidene)-2,5-dihydrothiazole-4-carboxylic acid formation at 5 mM incubated for 55 mins by 1H-NMR based analysis; type: ADME; details: bacteria, 5000 µM; how it was run: as §3
# [5] = Drug metabolism assessed as VIM-2 (unknown origin)-mediated compound hydrolysis by measuring (R)-2-((1S,2R)-1-carboxy-2-hydroxypropyl)-5-((R)-tetrahydrofuran-2-yl)-2,3-dihydrothiazole-4-carboxylic acid formation at 5 mM incubated for 5 mins by 1H-NMR based analysis; type: ADME; details: bacteria, 5000 µM
# [6] = test system: Mycobacterium tuberculosis H37Rv
# [7] = Drug metabolism assessed as L1 (unknown origin)-mediated compound hydrolysis by measuring (S)-2-((1S,2R)-1-carboxy-2-hydroxypropyl)-5-((R)-tetrahydrofuran-2-yl)-2,3-dihydrothiazole-4-carboxylic acid formation at 5 mM incubated for 5 mins by 1H-NMR based analysis; type: ADME; details: bacteria, 5000 µM
# How it was run: (§4)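 L1 enzyme (125 nM) reacted with 5 mM faropenem for 5 min in 50 mM sodium phosphate pH 7.5 containing 10% (v/v) D2O. Product species assigned by 1H NMR (700 MHz) methyl resonances.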
# [8] = Drug metabolism assessed as L1 (unknown origin)-mediated compound hydrolysis by measuring (R)-2-((1S,2R)-1-carboxy-2-hydroxypropyl)-5-(4-hydroxybutylidene)-2,5-dihydrothiazole-4-carboxylic acid formation at 5 mM incubated for 5 mins by 1H-NMR based analysis; type: ADME; details: bacteria, 5000 µM; how it was run: as §4
# [9] = Drug metabolism assessed as L1 (unknown origin)-mediated compound hydrolysis by measuring (R)-2-((1S,2R)-1-carboxy-2-hydroxypropyl)-5-((R)-tetrahydrofuran-2-yl)-2,3-dihydrothiazole-4-carboxylic acid formation at 5 mM incubated for 5 mins by 1H-NMR based analysis; type: ADME; details: bacteria, 5000 µM; how it was run: as §4
# [10] = Drug metabolism assessed as OXA-23 (unknown origin)-mediated compound hydrolysis by measuring (R)-2-((1S,2R)-1-carboxy-2-hydroxypropyl)-5-((R)-tetrahydrofuran-2-yl)-2,3-dihydrothiazole-4-carboxylic acid formation at 2 mM incubated for 15 mins by 1H-NMR based analysis; type: ADME; details: bacteria, 0.25 h, 2000 µM
# Bacteria [11] = test system: Bacteria
# Bacteria [12] = test system: Bacteria; remark: listed apart in the source
# [13] = Drug metabolism assessed as KPC-2 (unknown origin)-mediated compound hydrolysis by measuring (S)-2-((1S,2R)-1-carboxy-2-hydroxypropyl)-5-(4-hydroxybutylidene)-2,5-dihydrothiazole-4-carboxylic acid formation at 5 mM incubated for 72 mins by 1H-NMR based analysis; type: ADME; details: bacteria, 1.2 h, 5000 µM
# [14] = Drug metabolism assessed as OXA-48 (unknown origin)-mediated compound hydrolysis by measuring (S)-2-((1S,2R)-1-carboxy-2-hydroxypropyl)-5-((R)-tetrahydrofuran-2-yl)-2,3-dihydrothiazole-4-carboxylic acid formation at 5 mM incubated for 55 mins by 1H-NMR based analysis; type: ADME; details: bacteria, 5000 µM; how it was run: as §3
# [15] = test system: Mycobacterium tuberculosis H37Rv; remark: listed apart in the source
# Bradyrhizobium japonicum = details: USDA110
# Bacteria [16] = test system: Bacteria; remark: listed apart in the source
# [17] = Drug metabolism assessed as OXA10 (unknown origin)-mediated compound hydrolysis by measuring (S)-2-((1S,2R)-1-carboxy-2-hydroxypropyl)-5-(4-hydroxybutylidene)-2,5-dihydrothiazole-4-carboxylic acid formation at 5 mM incubated for 16 hrs by 1H-NMR based analysis; type: ADME; details: bacteria, 5000 µM; how it was run: as §2
# [18] = Inhibition of KPC-2 (unknown origin); parameters: species or system Bacteria
# [19] = Drug metabolism assessed as OXA-23 (unknown origin)-mediated compound hydrolysis by measuring (S)-2-((1S,2R)-1-carboxy-2-hydroxypropyl)-5-(4-hydroxybutylidene)-2,5-dihydrothiazole-4-carboxylic acid formation at 2 mM incubated for 15 mins by 1H-NMR based analysis; type: ADME; details: bacteria, 0.25 h, 2000 µM
# Bacteria [20] = test system: Bacteria; remark: listed apart in the source
# [21] = Drug metabolism assessed as VIM-1 (unknown origin)-mediated compound hydrolysis by measuring (R)-2-((1S,2R)-1-carboxy-2-hydroxypropyl)-5-(4-hydroxybutylidene)-2,5-dihydrothiazole-4-carboxylic acid formation at 5 mM incubated for 5 mins by 1H-NMR based analysis; type: ADME; details: bacteria, 5000 µM
# [22] = Drug metabolism assessed as NDM-1 (unknown origin)-mediated compound hydrolysis by measuring (S)-2-((1S,2R)-1-carboxy-2-hydroxypropyl)-5-((R)-tetrahydrofuran-2-yl)-2,3-dihydrothiazole-4-carboxylic acid formation at 5 mM incubated for 5 mins by 1H-NMR based analysis; type: ADME; details: bacteria, 5000 µM; how it was run: as §1
# [23] = Drug metabolism assessed as VIM-1 (unknown origin)-mediated compound hydrolysis by measuring (S)-2-((1S,2R)-1-carboxy-2-hydroxypropyl)-5-((R)-tetrahydrofuran-2-yl)-2,3-dihydrothiazole-4-carboxylic acid formation at 5 mM incubated for 5 mins by 1H-NMR based analysis; type: ADME; details: bacteria, 5000 µM
# [24] = test system: Mycobacterium tuberculosis H37Rv; remark: listed apart in the source
# [25] = Drug metabolism assessed as OXA-23 (unknown origin)-mediated compound hydrolysis by measuring (R)-2-((1S,2R)-1-carboxy-2-hydroxypropyl)-5-(4-hydroxybutylidene)-2,5-dihydrothiazole-4-carboxylic acid formation at 2 mM incubated for 15 mins by 1H-NMR based analysis; type: ADME; details: bacteria, 0.25 h, 2000 µM
structure (smiles),measurement,setting,value
C[C@@H](O)[C@H]1C(=O)N2C(C(=O)O)=C([C@H]3CCCO3)S[C@H]12 [FAROPENEM],Drug metabolism,[1],Metabolite_Detected
same,Drug metabolism,[2],Metabolite_Detected
same,Drug metabolism,[3],Metabolite_Detected
same,Drug metabolism,[4],Metabolite_Detected
same,Drug metabolism,[5],Metabolite_Detected
same,kcat,[6],0.91 s⁻¹
same,Drug metabolism,[7],Metabolite_Detected
same,Drug metabolism,[8],Metabolite_Detected
same,Drug metabolism,[9],Metabolite_Detected
same,Drug metabolism,[10],Metabolite_Detected
same,kcat/Km,Bacteria [11],7.17e+06 M⁻¹ s⁻¹
same,kcat,Bacteria [12],36.7 s⁻¹
same,Drug metabolism,[13],Metabolite_Detected
same,Drug metabolism,[14],Metabolite_Detected
same,Km,Klebsiella pneumoniae,99 µM
same,kcat/Km,[15],40000 M⁻¹ s⁻¹
same,kcat,Bradyrhizobium japonicum,2 s⁻¹
same,kcat,Bacteria [16],3.71 s⁻¹
same,Drug metabolism,[17],Metabolite_Detected
same,Ki,[18],44.1 µM
same,Drug metabolism,[19],Metabolite_Detected
same,Km,Bacteria [20],16.6 µM
same,Drug metabolism,[21],Metabolite_Detected
same,Drug metabolism,[22],Metabolite_Detected
same,Drug metabolism,[23],Metabolite_Detected
same,Km,[24],23 µM
same,Drug metabolism,[25],Metabolite_Detected
